Reference: ChEMBL document CHEMBL2331343 (Bioorg Med Chem, 2013)
Active and inactive are the calls of the source. No cut-off for these calls is given here.

How the values were obtained:
[1] = target: T1, 5-hydroxytryptamine receptor 2A (Homo sapiens, UniProt P28223); experiment: Displacement of [3H]Ketanserin from 5-HT2A receptor (unknown origin) expressed in HEK293 cells by liquid scintillation counter; format: cell-based
[2] = target: T2, D(2) dopamine receptor (Homo sapiens, UniProt P14416); settings: HEK293, at 10 µM
[3] = target: T3, D(1A) dopamine receptor (Homo sapiens, UniProt P21728); experiment: Inhibition of [3H]SCH23390 binding to dopamine D1 receptor (unknown origin) expressed in human HEK293 cells at 10 uM by liquid scintillation counter relative to control; format: cell-based
Method in brief: (§1)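 Stably transfected HEK293T D1 membranes, […], duplicate incubation 50 min at 30 °C with [3H]SCH23390 in 50 mM Tris, 4 mM MgCl2, pH 7.4. Nonspecific binding with 10 μM SCH23390. GF/B filtration, scintillation counting.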

[4] = target: T3, D(1A) dopamine receptor; experiment: Displacement of [3H]SCH23390 from dopamine D1 receptor (unknown origin) expressed in human HEK293 cells by liquid scintillation counter; format: cell-based; method in brief: as §1
[5] = target: T2, D(2) dopamine receptor; experiment: Displacement of [3H]spiperone from dopamine D2 receptor (unknown origin) expressed in human HEK293 cells by liquid scintillation counter; format: cell-based
[6] = target: T4, 5-hydroxytryptamine receptor 1A (Homo sapiens, UniProt P08908); experiment: Displacement of [3H]8-OH-DPAT from 5-HT1A receptor (unknown origin) expressed in HEK293 cells by liquid scintillation counter; format: cell-based
T4 sequence (P08908 whole entry): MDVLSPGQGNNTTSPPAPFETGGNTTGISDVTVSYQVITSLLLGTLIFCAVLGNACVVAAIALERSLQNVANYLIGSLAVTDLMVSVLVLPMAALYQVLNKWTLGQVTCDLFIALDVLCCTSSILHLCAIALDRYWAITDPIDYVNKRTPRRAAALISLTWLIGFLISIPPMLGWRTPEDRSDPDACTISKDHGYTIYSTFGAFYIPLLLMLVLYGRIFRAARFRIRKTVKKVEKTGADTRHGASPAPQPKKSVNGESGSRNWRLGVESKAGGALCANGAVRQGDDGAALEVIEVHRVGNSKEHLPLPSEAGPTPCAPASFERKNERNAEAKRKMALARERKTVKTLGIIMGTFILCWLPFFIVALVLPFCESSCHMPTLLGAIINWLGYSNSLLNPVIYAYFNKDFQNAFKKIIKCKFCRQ

[7] = target: T1, 5-hydroxytryptamine receptor 2A; experiment: Inhibition of [3H]Ketanserin binding to 5-HT2A receptor (unknown origin) expressed in HEK293 cells at 10 uM by liquid scintillation counter relative to control; format: cell-based
Method in brief: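 Membranes of HEK293T stably transfected with 5-HT2A, […], incubated in duplicate 15 min at 37 °C with [3H]ketanserin in 50 mM Tris, 4 mM MgCl2, pH 7.4. […] GF/B filtration, cold wash, scintillation counting.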

[8] = target: T5, 5-hydroxytryptamine receptor 1A (Homo sapiens) (UniProt P08908); experiment: Inhibition of [3H]8-OH-DPAT binding to 5-HT1A receptor (unknown origin) expressed in HEK293 cells at 10 uM by liquid scintillation counter relative to control; format: cell-based
T5 sequence (whole entry): T4 sequence (P08908 whole entry)
Method in brief: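 Membranes of HEK293T stably transfected with 5-HT1A, […], incubated in duplicate 50 min at 30 °C with [3H]8-OH-DPAT in 50 mM Tris, 4 mM MgCl2, pH 7.4. Nonspecific binding with 10 μM WAY100635. Filtration on GF/B, cold Tris/EDTA wash, scintillation counting.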

[9] = test system: Rattus norvegicus; experiment: Antipsychotic activity in Sprague-Dawley rat schizophrenia model assessed as inhibition of PCP-induced prepulse inhibition at 0.5 mg/kg, ip administered 10 mins prior testing monitored for 5 mins; format: functional, organism-based; set-up: dose 0.5 mg/kg
Method in brief: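 Male Sprague–Dawley rats (230–280 g) received ip saline or drug 10 min before PCP (5 mg/kg, ip). Acoustic startle PPI was tested 5 min after PCP, after 3-min acclimation: 40 ms, 120 dB white-noise pulse-alone and prepulse+pulse trials, 15–25 s intertrial interval, 74 dB background, about 20 min session. %PPI = [1 − (prepulse+pulse startle)/(pulse-alone startle)] × 100.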

[10] = test system: Rattus norvegicus; experiment: In vivo agonist activity at 5-HT1A receptor in Sprague-Dawley rat DA neuron assessed as increase in bursts at 1 mg/kg, iv; format: functional, organism-based; set-up: dose 1 mg/kg
Method in brief: (§2)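 Male Sprague-Dawley rats under chloral hydrate anesthesia (400 mg/kg ip) at 37 °C. Single-unit recording of VTA DA neurons by glass microelectrode. Raclopride 0.1 mg/kg given first, then compound 1 mg/kg. Firing rate and bursts analysed every 10 s as % of post-raclopride baseline. n = 5, paired t-test.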

[11] = test system: Rattus norvegicus; experiment: In vivo agonist activity at 5-HT1A receptor in WAY100635 pre-treated Sprague-Dawley rat DA neuron assessed as increase in bursts at 1 mg/kg, iv; format: functional, organism-based; set-up: dose 1 mg/kg
Method in brief: (§3)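 Anesthetized (chloral hydrate) Sprague-Dawley rats given raclopride, then WAY100635 before compound 1 mg/kg. VTA DA neuron single-unit firing rate and bursts analysed every 10 s as % of post-raclopride baseline. n = 5, paired t-test.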

[12] = target: T3, D(1A) dopamine receptor; experiment: Antagonist activity at dopamine D1 receptor (unknown origin) expressed in HEK293 cells assessed as inhibition of [35S]GTPgammaS binding by scintillation proximity assay; format: functional, cell-based
[13] = target: T2, D(2) dopamine receptor
[14] = test system: Rattus norvegicus; experiment: Effect on baseline startle reactivity in Sprague-Dawley rat schizophrenia model at 5 mg/kg, ip administered 10 mins prior testing monitored for 5 mins; format: ADME, organism-based; set-up: dose 5 mg/kg, route intraperitoneal; settings: in vivo
Method in brief: (§4)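 Male Sprague-Dawley rats were pretreated ip with saline or compound 10 min before PCP (5 mg/kg, ip). Acoustic startle was tested 5 min after PCP, following 3 min acclimation: 40 ms, 120 dB pulse with prepulse trials, 74 dB background, 15–25 s intertrial interval, session about 20 min. %PPI = [1 − (prepulse+pulse)/(pulse alone)]×100. Startle = mean of pulse-alone trials, first 3 excluded.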

[15] = test system: Rattus norvegicus; experiment: In vivo agonist activity at 5-HT1A receptor in Sprague-Dawley rat DA neuron assessed as increase in firing rate at 1 mg/kg, iv in presence of WAY100635; format: functional, organism-based; set-up: dose 1 mg/kg
Method in brief: (§5)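 VTA DA neuron single-unit recording in chloral hydrate-anesthetized Sprague-Dawley rats after raclopride 0.1 mg/kg. Compound 1 mg/kg was followed by WAY100635 1.0 mg/kg. Firing rate and bursting were analysed in 10 s bins relative to the post-raclopride baseline.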

[16] = test system: Rattus norvegicus; experiment: Antipsychotic activity in ip dosed Sprague-Dawley rat schizophrenia model assessed as inhibition of PCP-induced hyperlocomotion administered 10 mins prior testing monitored for 5 mins; format: functional, organism-based
Method in brief: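 Male Sprague-Dawley rats (230–280 g) given saline or compound ip 10 min before PCP 5 mg/kg. Starting 5 min after PCP, rats were video-tracked in a 40×40×45 cm open field for 30 min. Total distance recorded; n = 6–12 per group; one-way ANOVA with Tamhane post hoc test.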

[17] = test system: Rattus norvegicus; experiment: In vivo agonist activity at 5-HT1A receptor in Sprague-Dawley rat DA neuron assessed as increase in firing rate at 1 mg/kg, iv; format: functional; method in brief: as §2
[18] = target: T5, 5-hydroxytryptamine receptor 1A (Homo sapiens); experiment: (§6) Agonist activity at 5-HT1A receptor (unknown origin) expressed in HEK293 cells assessed as […] of [35S]GTPgammaS binding by scintillation proximity assay; format: functional, cell-based
[19] = target: T4, 5-hydroxytryptamine receptor 1A; experiment: as §6; format: functional, cell-based
[20] = test system: Rattus norvegicus; experiment: Antipsychotic activity in Sprague-Dawley rat schizophrenia model assessed as inhibition of PCP-induced hyperlocomotion at 2.5 mg/kg, ip administered 10 mins prior testing […]; format: functional, organism-based; set-up: dose 2.5 mg/kg
[21] = test system: Rattus norvegicus; experiment: Effect on prepulse inhibition in Sprague-Dawley rat schizophrenia model at 5 mg/kg, ip administered 10 mins prior testing monitored for 5 mins; format: ADME, organism-based; set-up: dose 5 mg/kg, route intraperitoneal; settings: in vivo; method in brief: as §4
[22] = test system: Rattus norvegicus; experiment: Antipsychotic activity in Sprague-Dawley rat schizophrenia model assessed as effect on 120 db noise-induced absolute acoustic startle responses at 5 mg/kg, ip administered 10 mins prior testing monitored for 5 mins; format: functional, organism-based; set-up: dose 5 mg/kg; method in brief: as §4
[23] = test system: Rattus norvegicus; experiment: In vivo agonist activity at 5-HT1A receptor in Sprague-Dawley rat DA neuron assessed as increase in bursts at 1 mg/kg, iv in presence of WAY100635; format: functional, organism-based; set-up: dose 1 mg/kg; method in brief: as §5
[24] = test system: Rattus norvegicus; experiment: In vivo agonist activity at 5-HT1A receptor in WAY100635 pre-treated Sprague-Dawley rat DA neuron assessed as increase in firing rate at 1 mg/kg, iv; format: functional, organism-based; set-up: dose 1 mg/kg; method in brief: as §3
[25] = target: T3, D(1A) dopamine receptor; experiment: Agonist activity at dopamine D1 receptor (unknown origin) expressed in HEK293 cells assessed as stimulation of [35S]GTPgammaS binding by scintillation proximity assay; format: functional, cell-based
[26] = test system: Rattus norvegicus; experiment: Antipsychotic activity in Sprague-Dawley rat schizophrenia model assessed as inhibition of PCP-induced prepulse inhibition at 5 mg/kg, ip administered 10 mins prior testing monitored for 5 mins; format: functional, organism-based; set-up: dose 5 mg/kg; method in brief: as §4
[27] = test system: Rattus norvegicus; experiment: Antipsychotic activity in Sprague-Dawley rat schizophrenia model assessed as inhibition of PCP-induced prepulse inhibition at 10 mg/kg, ip administered 10 mins prior testing monitored for 5 mins; format: functional, organism-based; set-up: dose 10 mg/kg; method in brief: as §4
[28] = test system: Rattus norvegicus; experiment: Antipsychotic activity in Sprague-Dawley rat schizophrenia model assessed as inhibition of PCP-induced hyperlocomotion at 10 mg/kg, ip administered 10 mins prior testing […]; format: functional, organism-based; set-up: dose 10 mg/kg

T1 sequence (P28223 whole entry): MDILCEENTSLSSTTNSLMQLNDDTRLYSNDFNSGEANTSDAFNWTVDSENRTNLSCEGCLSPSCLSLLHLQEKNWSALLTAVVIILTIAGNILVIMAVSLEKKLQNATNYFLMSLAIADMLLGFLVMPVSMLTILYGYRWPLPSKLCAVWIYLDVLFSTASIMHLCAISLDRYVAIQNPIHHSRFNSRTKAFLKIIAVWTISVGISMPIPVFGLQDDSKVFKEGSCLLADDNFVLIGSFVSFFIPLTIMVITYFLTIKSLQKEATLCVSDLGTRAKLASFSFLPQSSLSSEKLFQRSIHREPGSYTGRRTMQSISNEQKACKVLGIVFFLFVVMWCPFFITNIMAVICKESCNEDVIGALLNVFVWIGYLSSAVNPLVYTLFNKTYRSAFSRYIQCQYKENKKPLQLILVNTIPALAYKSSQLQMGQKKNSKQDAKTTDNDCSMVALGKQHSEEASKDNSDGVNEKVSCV
T3 sequence (P21728 whole entry): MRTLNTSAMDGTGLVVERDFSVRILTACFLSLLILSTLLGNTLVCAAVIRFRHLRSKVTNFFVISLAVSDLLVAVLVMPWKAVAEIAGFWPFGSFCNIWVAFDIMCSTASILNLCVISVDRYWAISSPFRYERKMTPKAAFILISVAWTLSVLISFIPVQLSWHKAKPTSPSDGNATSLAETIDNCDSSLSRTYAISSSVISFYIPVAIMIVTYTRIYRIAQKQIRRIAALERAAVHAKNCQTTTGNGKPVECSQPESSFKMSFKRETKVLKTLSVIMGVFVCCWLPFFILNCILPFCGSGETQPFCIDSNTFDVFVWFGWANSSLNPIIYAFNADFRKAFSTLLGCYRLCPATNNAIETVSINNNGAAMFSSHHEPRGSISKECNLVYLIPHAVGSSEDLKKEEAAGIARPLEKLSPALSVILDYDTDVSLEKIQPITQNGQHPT
T2 sequence (P14416 whole entry): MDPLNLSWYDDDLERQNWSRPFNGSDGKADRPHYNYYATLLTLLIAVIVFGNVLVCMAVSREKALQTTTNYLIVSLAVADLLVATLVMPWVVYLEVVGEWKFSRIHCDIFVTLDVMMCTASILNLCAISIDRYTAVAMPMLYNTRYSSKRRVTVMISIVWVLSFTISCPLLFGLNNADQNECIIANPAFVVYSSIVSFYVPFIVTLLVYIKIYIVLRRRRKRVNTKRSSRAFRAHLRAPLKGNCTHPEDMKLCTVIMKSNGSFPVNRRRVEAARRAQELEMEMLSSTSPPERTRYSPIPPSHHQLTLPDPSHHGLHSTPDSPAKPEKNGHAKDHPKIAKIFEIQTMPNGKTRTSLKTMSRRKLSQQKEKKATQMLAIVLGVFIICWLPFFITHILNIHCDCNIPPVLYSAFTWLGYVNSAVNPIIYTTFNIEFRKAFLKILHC

Row | SMILES | inhibition [2] [%] | inhibition [3] [%] | Ki [4] [nM] | Ki [5] [nM] | Ki [6] [nM] | inhibition [7] [%] | inhibition [8] [%] | further results
1 | COc1cc2c(cc1O)CCN1Cc3c(ccc(O)c3OC)C[C@@H]21 | 94.2 | 98.3 | 200 | 113 | > 5000 | 84 | 76.7 | Ki [1]: > 5000 nM
2 | Cc1nc2n(c(=O)c1CCN1CCC(c3noc4cc(F)ccc34)CC1)CCCC2 | – | – | – | – | – | – | – | inhibition [9]: Active
3 | COc1cc2c(cc1OC)[C@@H]1Cc3ccc(O)c(OC)c3CN1CC2 | 88.8 | 98.8 | 50 | 305 | 149 | 68.8 | 97.4 | Activity [10]: Active; Activity [11]: inactive; IC50 [12]: 21300 nM; IC50 [13]: 18700 nM; Activity [14]: Non-toxic; Activity [15]: inactive; inhibition [16]: Dose-dependent effect; Activity [17]: 128.3%; Emax [18]: 156%; EC50 [19]: 190 nM; inhibition [20]: Active; Activity [21]: Non-toxic; Activity [22]: inactive; Activity [23]: inactive; Activity [24]: inactive; EC50 [25]: 1350 nM; inhibition [26]: Active
4 | COc1cc2c(cc1OC)[C@@H]1Cc3ccc(OC)c(OC)c3CN1CC2 [TETRAHYDROPALMATINE] | 85.4 | 96.9 | 231 | > 5000 | > 5000 | 33 | 84.9 | –
5 | COc1ccc2c(c1O)CN1CCc3cc4c(cc3[C@@H]1C2)OCO4 | 78 | 98.7 | 60 | > 5000 | > 5000 | 49.1 | 82.8 | –
6 | COc1c(O)ccc2c1CN1CCc3cc4c(cc3[C@@H]1C2)OCO4 | 92.8 | 99.7 | 6.3 | 145 | 908 | 73.6 | 95.7 | inhibition [27]: Active; IC50 [12]: 17400 nM; IC50 [13]: 1000 nM; Activity [14]: Non-toxic; inhibition [28]: Active; inhibition [16]: Dose-dependent effect; Emax [18]: 80.7%; EC50 [19]: 13500 nM; Activity [22]: inactive; EC50 [25]: 16000 nM; inhibition [26]: Active
7 | COc1c(O)ccc2c1CN1CCc3cc4c(cc3[C@@H]1C2)OCCO4 | 73.1 | 22.6 | – | – | 208 | 97.3 | 90.8 | Ki [1]: 363 nM
8 | COc1c(O)ccc2c1CN1CCc3cc4c(cc3[C@@H]1C2)OCC4 | 63.9 | 99.3 | 7.5 | – | > 5000 | 91.7 | 79.5 | Ki [1]: 480 nM
9 | COc1cc2c(cc1O)CCN1Cc3c(ccc(OC)c3O)C[C@@H]21 | 79.8 | 95.2 | 530 | > 5000 | – | 59.1 | 60.5 | –
10 | COc1ccc2c(c1OC)CN1CCc3cc4c(cc3[C@@H]1C2)OCO4 [CANADINE] | 88.7 | 98.3 | 66 | 119 | > 5000 | 46.6 | 84.4 | –
11 | COc1cc2c(cc1O)[C@@H]1Cc3ccc(O)c(OC)c3CN1CC2 [STEPHOLIDINE] | 97.5 | 99.8 | 3.4 | 11 | > 5000 | – | – | –
12 | COc1cc2c(cc1O)[C@@H]1Cc3ccc(OC)c(O)c3CN1CC2 [SCOULERINE] | 93.4 | 99.1 | 22 | 214 | – | 20.9 | 14.2 | –
